From ChEMBL document CHEMBL1156597, “Structure-activity relationship of kahalalide F synthetic analogues” (J Med Chem, 2008)

Experiments:
SK-BR-3 = assay: Cytotoxicity against human SKBR3 cells after 48 hrs by SRB assay; assay type: functional; conditions: SK-BR-3, 48 h; for CC50: read-out: LC50 (the source's name)
Method in brief: (§1)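 Cells grown in RPMI 1640 with 10% FBS and penicillin/streptomycin at 37 °C and 5% CO₂, trypsinized, then seeded at 5 × 10³/well. After 18 h drug-free attachment, samples in DMSO/EtOH/PBS (0.5:0.5:99) were added for 48 h continuous exposure. Cells were fixed with cold TCA (1 h, 4 °C) and stained with SRB (10 min). Tris-solubilized stain read at 490 nm. Triplicate wells, mean ± SD; GI₅₀ derived.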

PANC-1 = assay: Cytotoxicity against human PANC1 cells after 48 hrs by SRB assay; assay type: functional; conditions: PANC-1, 48 h; for CC50: read-out: LC50 (the source's name); method in brief: as §1
SK-MEL-28 = assay: Cytotoxicity against human SK-MEL-28 cells after 48 hrs by SRB assay; assay type: functional, cell-based; conditions: Homo sapiens, SK-MEL-28, 48 h; for CC50: read-out: LC50 (the source's name); method in brief: as §1
[1] = Cytotoxicity against human IGROV-ET cells after 48 hrs by SRB assay; assay type: functional; conditions: for CC50: read-out: LC50 (the source's name); method in brief: as §1
[2] = Cytotoxicity against human IGROV cells after 48 hrs by SRB assay; assay type: functional; conditions: for CC50: read-out: LC50 (the source's name); method in brief: as §1
LNCaP = assay: Cytotoxicity against human LNcaP cells after 48 hrs by SRB assay; assay type: functional; conditions: for CC50: read-out: LC50 (the source's name); method in brief: as §1
DU-145 = assay: Cytotoxicity against human DU145 cells after 48 hrs by SRB assay; assay type: functional, cell-based; conditions: Homo sapiens, DU-145, 48 h; for CC50: read-out: LC50 (the source's name); method in brief: as §1
LoVo [3] = assay: Cytotoxicity against human doxorubicin resistant LoVo cells after 48 hrs by SRB assay; assay type: functional; conditions: for CC50: read-out: LC50 (the source's name); method in brief: as §1
LoVo [4] = assay: Cytotoxicity against human LoVo cells after 48 hrs by SRB assay; assay type: functional; conditions: for CC50: read-out: LC50 (the source's name)
A549 = assay: Cytotoxicity against human A549 cells after 48 hrs by SRB assay; assay type: functional, cell-based; conditions: Homo sapiens, A549, 48 h; method in brief: as §1
HeLa = assay: Cytotoxicity against human HeLa cells after 48 hrs by SRB assay; assay type: functional; conditions: for CC50: read-out: LC50 (the source's name); method in brief: as §1
[5] = Cytotoxicity against human HeLa-APL cells after 48 hrs by SRB assay; assay type: functional; method in brief: as §1
HT-29 = assay: Cytotoxicity against human HT29 cells after 48 hrs by SRB assay; assay type: functional, cell-based; conditions: Homo sapiens, HT-29, 48 h; for CC50: read-out: LC50 (the source's name); method in brief: as §1
K562 = assay: Cytotoxicity against human K562 cells after 48 hrs by SRB assay; assay type: functional; conditions: K562, 48 h; for CC50: read-out: LC50 (the source's name); method in brief: as §1

SMILES | GI50 (SK-BR-3; read-out: GI50) [nM] | CC50 (SK-BR-3) [nM] | GI50 (PANC-1) [nM] | TGI (PANC-1) [nM] | CC50 (PANC-1) [nM] | GI50 (SK-MEL-28; read-out: GI50) [nM] | CC50 (SK-MEL-28) [nM] | CC50 [1] [nM] | GI50 ([2]; read-out: GI50) [nM] | CC50 [2] [nM] | GI50 (DU-145; read-out: GI50) [nM] | CC50 (DU-145) [nM] | CC50 (LoVo [3]) [nM] | TGI (LoVo [4]) [nM] | CC50 (LoVo [4]) [nM] | LC50 (A549) [nM] | GI50 (A549; read-out: GI50) [nM] | CC50 (HeLa) [nM] | GI50 [5] [nM] | LC50 (concentration giving 50% net cell kill) [5] [nM] | further results
C/C=C1\NC(=O)[C@H](Cc2c(F)c(F)c(F)c(F)c2F)NC(=O)[C@@H](C(C)C)NC(=O)[C@@H]([C@H](C)CC)NC(=O)[C@H](NC(=O)[C@H](NC(=O)[C@H](CCCN)NC(=O)[C@H]2CCCN2C(=O)[C@H](NC(=O)[C@@H](NC(=O)[C@@H](NC(=O)[C@H](NC(=O)CC[C@@H](C)CC)C(C)C)[C@@H](C)O)C(C)C)C(C)C)[C@H](C)CC)[C@H](C)OC(=O)[C@H](C(C)C)NC1=O | 556 | 435 | 2110 | 3420 | 2810 | 1280 | 1120 | 1150 | 2070 | 1100 | 1370 | 1000 | 374 | 426 | 386 | 1270 | 1850 | 1300 | 1450 | 983 | TGI (SK-BR-3): 492 nM; TGI (SK-MEL-28): 1200 nM; TGI [2]: 1740 nM; GI50 (LNCaP): 504 nM; TGI (LNCaP): 681 nM; CC50 (LNCaP): 778 nM; TGI (DU-145): 1170 nM; GI50 (LoVo [3]): 496 nM; TGI (LoVo [3]): 432 nM; GI50 (LoVo [4]): 469 nM; TGI (A549): 1530 nM; TGI [5]: 1200 nM; GI50 (HT-29): 1090 nM; TGI (HT-29): 1740 nM; CC50 (HT-29): 256 nM
C/C=C1\NC(=O)[C@H](Cc2ccc(I)cc2)NC(=O)[C@@H](C(C)C)NC(=O)[C@@H]([C@H](C)CC)NC(=O)[C@H](NC(=O)[C@H](NC(=O)[C@H](CCCN)NC(=O)[C@H]2CCCN2C(=O)[C@H](NC(=O)[C@@H](NC(=O)[C@@H](NC(=O)[C@H](NC(=O)CC[C@@H](C)CC)C(C)C)[C@@H](C)O)C(C)C)C(C)C)[C@H](C)CC)[C@H](C)OC(=O)[C@H](C(C)C)NC1=O | 305 | 327 | 1200 | 1300 | 1410 | 160 | 354 | 776 | 670 | 179 | 148 | 117 | 225 | 361 | 358 | 181 | 226 | 156 | 313 | 605 | TGI (SK-BR-3): 315 nM; GI50 (SK-MEL-28): 202 nM; GI50 [1]: 955 nM; GI50 ([1]; read-out: GI50): 1190 nM; GI50 [2]: 394 nM; GI50 (LNCaP): 345 nM; TGI (LNCaP): 512 nM; CC50 (LNCaP): 686 nM; GI50 (DU-145): 131 nM; GI50 (LoVo [3]): 134 nM; TGI (LoVo [3]): 183 nM; GI50 (LoVo [4]): 365 nM; GI50 (A549): 203 nM; TGI [5]: 416 nM; GI50 (HT-29): 396 nM; TGI (HT-29): 407 nM; CC50 (HT-29): 423 nM
C/C=C1\NC(=O)[C@H](Cc2ccc3ccccc3c2)NC(=O)[C@@H](C(C)C)NC(=O)[C@@H]([C@H](C)CC)NC(=O)[C@H](NC(=O)[C@H](NC(=O)[C@H](CCCN)NC(=O)[C@H]2CCCN2C(=O)[C@H](NC(=O)[C@@H](NC(=O)[C@@H](NC(=O)[C@H](NC(=O)CCCC(C)C)C(C)C)[C@@H](C)O)C(C)C)C(C)C)[C@H](C)CC)[C@H](C)OC(=O)[C@H](C(C)C)NC1=O | 21.7 | 32.7 | 606 | 909 | 1370 | 135 | 339 | 120 | 27.3 | 44.3 | 50.9 | 224 | 148 | 22.9 | 34.4 | 343 | 110 | 220 | 77.5 | 205 | GI50 (SK-BR-3): 18.8 nM; GI50 (K562): 287 nM; TGI (K562): 679 nM; CC50 (K562): 1320 nM; GI50 (SK-MEL-28): 213 nM; TGI [1]: 60.4 nM; GI50 ([1]; read-out: GI50): 46.4 nM; GI50 [2]: 37.2 nM; GI50 (DU-145): 116 nM; GI50 (LoVo [3]): 29.5 nM; TGI (LoVo [3]): 29 nM; GI50 (A549): 194 nM; GI50 (HeLa): 71.6 nM; TGI (HeLa): 94.6 nM; TGI [5]: 91.7 nM; GI50 (HT-29): 37.9 nM; TGI (HT-29): 39.1 nM; CC50 (HT-29): 60.9 nM
C/C=C1\NC(=O)[C@H](Cc2ccccc2)NC(=O)[C@@H](C(C)C)NC(=O)[C@@H]([C@H](C)CC)NC(=O)[C@H](NC(=O)[C@H](NC(=O)[C@H](CCCNC(=O)/C=C/CCC)NC(=O)[C@H]2CCCN2C(=O)[C@H](NC(=O)[C@@H](NC(=O)[C@@H](NC(=O)[C@H](NC(=O)CCCC(C)C)C(C)C)[C@@H](C)O)C(C)C)C(C)C)[C@H](C)CC)[C@H](C)OC(=O)[C@H](C(C)C)NC1=O | 55.7 | 102 | 1670 | 1670 | 1670 | 814 | 1120 | 517 | 179 | 467 | 661 | 876 | 96.9 | 82.4 | 90.6 | 1090 | 619 | 908 | 503 | 802 | GI50 (SK-BR-3): 67.8 nM; GI50 (K562): 1240 nM; TGI (K562): 1820 nM; CC50 (K562): 1820 nM; TGI (SK-MEL-28): 1120 nM; GI50 [1]: 250 nM; GI50 ([1]; read-out: GI50): 205 nM; GI50 [2]: 221 nM; GI50 (DU-145): 876 nM; GI50 (LoVo [3]): 140 nM; TGI (LoVo [3]): 116 nM; GI50 (LoVo [4]): 75.6 nM; TGI (A549): 1090 nM; GI50 (HeLa): 407 nM; TGI (HeLa): 670 nM; TGI [5]: 514 nM; GI50 (HT-29): 126 nM; TGI (HT-29): 103 nM; CC50 (HT-29): 268 nM
C/C=C1\NC(=O)[C@@H]2C[C@@H]3CCCC[C@@H]3N2C(=O)[C@@H](C(C)C)NC(=O)[C@@H]([C@H](C)CC)NC(=O)[C@H](NC(=O)[C@H](NC(=O)[C@H](CCCN)NC(=O)[C@H]2CCCN2C(=O)[C@H](NC(=O)[C@@H](NC(=O)[C@@H](NC(=O)[C@H](NC(=O)CC[C@@H](C)CC)C(C)C)[C@@H](C)O)C(C)C)C(C)C)[C@H](C)CC)[C@H](C)OC(=O)[C@H](C(C)C)NC1=O | 700 | 138 | 2580 | 3670 | 2000 | 1150 | 1120 | 507 | 1820 | 582 | 1460 | 1070 | 527 | 1920 | 2420 | 1070 | 1460 | 1050 | 1260 | 1000 | TGI (SK-BR-3): 887 nM; GI50 (K562): 4750 nM; TGI (K562): 4040 nM; CC50 (K562): 2670 nM; TGI (SK-MEL-28): 1140 nM; GI50 [1]: 827 nM; GI50 ([1]; read-out: GI50): 1590 nM; GI50 [2]: 871 nM; TGI (DU-145): 1250 nM; GI50 (LoVo [3]): 358 nM; TGI (LoVo [3]): 433 nM; GI50 (LoVo [4]): 1210 nM; TGI (A549): 1250 nM; GI50 (HeLa): 1560 nM; TGI (HeLa): 1270 nM; TGI [5]: 1120 nM; CC50 (HT-29): 677 nM
C/C=C1\NC(=O)[C@H](Cc2ccccc2)NC(=O)[C@@H](C(C)C)NC(=O)[C@@H]([C@H](C)CC)NC(=O)[C@H](NC(=O)[C@H](NC(=O)[C@H](CCCNC(=O)C[C@](OC)(c2ccccc2)C(F)(F)F)NC(=O)[C@H]2CCCN2C(=O)[C@H](NC(=O)[C@@H](NC(=O)[C@@H](NC(=O)[C@H](NC(=O)CCCC(C)C)C(C)C)[C@@H](C)O)C(C)C)C(C)C)[C@H](C)CC)[C@H](C)OC(=O)[C@H](C(C)C)NC1=O | 91.8 | 158 | 1550 | 1550 | 1550 | 1040 | 1040 | 479 | 245 | 442 | 886 | 812 | 119 | 91.4 | 90.9 | 1010 | 1010 | 842 | 554 | 850 | GI50 (SK-BR-3): 95.8 nM; GI50 (K562): 1110 nM; TGI (K562): 1690 nM; CC50 (K562): 1690 nM; TGI (SK-MEL-28): 1040 nM; GI50 [1]: 397 nM; GI50 ([1]; read-out: GI50): 344 nM; GI50 [2]: 313 nM; GI50 (DU-145): 812 nM; GI50 (LoVo [4]): 92.7 nM; TGI (A549): 1010 nM; GI50 (HeLa): 537 nM; TGI (HeLa): 842 nM; TGI [5]: 615 nM; GI50 (HT-29): 148 nM; TGI (HT-29): 147 nM; CC50 (HT-29): 311 nM
